Reference: ChEMBL document CHEMBL3399972, “Structure-activity relationships of a novel pyranopyridine series of Gram-negative bacterial efflux pump inhibitors” (Bioorg Med Chem, 2015)
Converted amounts (≈) assume the structure as drawn. The source made the active and inactive calls. Unless noted, the calls are words filed in the database; no cut-off is given here. Where a SMILES comes first, the peptide text is derived from it. Bridges are numbered along the chain shown (N, C = ends). [ ]: non-standard residue; d: D form. Dab = NCC[C@H](N)C(=O)O

Key:
Escherichia coli [1] = assay: Inhibition of multidrug resistance efflux pump in Escherichia coli assessed as concentration required to reduce levofloxacin MIC by 4-fold by checkerboard assay
Escherichia coli [2] = assay: Inhibition of multidrug resistance efflux pump in wild-type Escherichia coli AB1157 assessed as concentration required to reduce piperacillin MIC by 4-fold by checkerboard assay
HeLa = assay: Cytotoxicity against human HeLa cells; assay type: cell-based
Escherichia coli [3] = assay: Antibacterial activity against Escherichia coli at 100 uM; assay type: functional, organism-based
Escherichia coli [4] = assay: Inhibition of lactose permease-dependent [3H]TMG uptake in Escherichia coli HN1157 up to 20 uM
How it was run: (§1)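 Proton motive force probed in E. coli HN1157 by LacY permease-mediated accumulation of [methyl-3H] thiogalactopyranoside (stock 1 mCi/ml, 7 Ci/mmol), compounds tested at concentrations up to 20 µM.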

Escherichia coli [5] = assay: Inhibition of lactose permease in Escherichia coli HN1157 assessed as [3H]TMG accumulation up to 20 uM relative to control; how it was run: as §1
Escherichia coli [6] = assay: Effect on outer membrane permeability in AcrAB-deficient Escherichia coli HN1159 assessed as influx of nitrocefin at 20 uM; assay type: functional
[7] = Metabolic stability in mouse liver microsomes assessed as compound remaining at 25 uM after 60 mins by HPLC analysis in presence of NADPH; assay type: ADME; details: read-out: Stability
How it was run: (§2)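 Human or mouse liver microsomes at 0.5 mg/mL in 100 mM potassium phosphate pH 7.4 with 3 mM MgCl2, test compound 25 µM final, with or without (control) 2 mM NADPH; 37 °C for one hour, then stopped with equal volume acetonitrile containing 0.1% trifluoroacetic acid. Value: peak area with NADPH relative to no-NADPH control, as percent remaining.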

[8] = Metabolic stability in human liver microsomes assessed as compound remaining at 25 uM after 60 mins by HPLC analysis in presence of NADPH; assay type: ADME; details: read-out: Stability; how it was run: as §2
[9] = Inhibition of mouse liver microsome CYP3A4 at 3 uM after 10 mins by luminescence assay; assay type: ADME; details: microsomes
[10] = Aqueous solubility of the compound by nephlometric method; assay type: physicochemical
How it was run: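 Maximum solubility in water, measured by nephelometry.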

Escherichia coli [11] = assay: Antibacterial activity against wild-type Escherichia coli AB1157; assay type: functional
How it was run: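 MIC determined according to CLSI guidelines, with modifications described in earlier work.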

Escherichia coli [12] = assay: Antibacterial activity against TolC-deficient Escherichia coli AB1157; assay type: functional
How it was run: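 MIC determined following CLSI guidelines, with modifications from the authors' earlier work, in the TolC-deficient mutant of E. coli AB1157.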

Enterobacteriaceae = assay: Antimicrobial activity against Enterobacteriaceae; assay type: functional
Escherichia coli [13] = assay: Effect on outer membrane permeability in AcrAB-deficient Escherichia coli HN1159 assessed as influx of nitrocefin at 20 ug/ml; assay type: functional
Escherichia coli [14] = assay: Inhibition of lactose permease in Escherichia coli HN1157 assessed as [3H]TMG accumulation up to 100 uM relative to control

| SMILES | INH (Escherichia coli [1]) | INH (Escherichia coli [2]) | CC50 (HeLa) | Activity (Escherichia coli [3]) | inhibition (Escherichia coli [4]) | [3H]TMG accumulation relative to control (Escherichia coli [5]) | Activity (Escherichia coli [6]) | remaining at 1 h, 25 µM [7] | remaining at 1 h, 25 µM [8] | inhibition (INH) [9] | solubility kinetic [10] | MIC (Escherichia coli [11]) | MIC (Escherichia coli [12]) | MIC (Enterobacteriaceae) | Activity (Escherichia coli [13]) | inhibition (Escherichia coli [14]) |
| --- | --- | --- | --- | --- | --- | --- | --- | --- | --- | --- | --- | --- | --- | --- | --- | --- |
| CC1CN(c2nc(SCCc3ccc(N)cc3)c(C#N)c3c2COC(C)(C)C3)CC(C)O1 (stereo not drawn) | 0.8 µM | 0.8 µM | 52.2 µM | inactive | inactive | 100% | 102% | 72% | 76% | 59% | 12 µM (≈ 5.43 µg/mL) | – | – | – | – | – |
| C[C@H]1COc2c(N3CCN(C)CC3)c(F)cc3c(=O)c(C(=O)O)cn1c23 [LEVOFLOXACIN] | – | – | – | – | – | – | – | – | – | – | – | 0.063 µM (≈ 0.0228 µg/mL) | 0.016 µM (≈ 0.00578 µg/mL) | – | – | – |
| CC(=O)Nc1ccc(CCSc2nc(N3CC(C)OC(C)C3)c3c(c2C#N)CC(C)(C)OC3)cc1 (stereo not drawn) | 0.1 µM | 0.1 µM | 60.5 µM | inactive | inactive | 97% | 100% | 0% | 37% | 61% | 50 µM (≈ 24.7 µg/mL) | – | – | – | – | – |
| CC1CN(c2nc(SCCc3cccnc3)c(C#N)c3c2COC(C)(C)C3)CC(C)O1 (stereo not drawn) | 12.5 µM | 3.1 µM | 42.6 µM | inactive | inactive | – | 86% | 19% | 53% | 0% | ≥ 100 µM | – | – | – | – | – |
| CCN1CCN(C(=O)N[C@@H](C(=O)N[C@@H]2C(=O)N3[C@@H]2SC(C)(C)[C@@H]3C(=O)O)c2ccccc2)C(=O)C1=O [PIPERACILLIN] | – | – | – | – | – | – | – | – | – | – | – | 4 µM (≈ 2.07 µg/mL) | 0.125 µM (≈ 0.0647 µg/mL) | – | – | – |
| CC1(C)Cc2c(C#N)c(SCCc3ccccc3)nc(N3CCOCC3)c2CO1 | 3.1 µM | 3.1 µM | > 100 µM | inactive | inactive | 102% | 90% | 0% | 0% | – | 12 µM (≈ 4.91 µg/mL) | – | – | ≥ 100 µM | – | – |
| COCCN1CCN(c2nc(SCCc3ccc(OC)c(OC)c3)c(C#N)c3c2COC(C)(C)C3)CC1 | 1.6 µM | 0.4 µM | 38.8 µM | inactive | inactive | 100% | 100% | 13% | 20% | 48% | ≥ 100 µM | – | – | – | – | – |
| COc1cccc(CCSc2nc(N3CCOCC3)c3c(c2C#N)CC(C)(C)OC3)c1 | 2.4 µM | 1.6 µM | > 100 µM | inactive | inactive | 99% | 94% | 0% | 8% | 29% | 50 µM (≈ 22 µg/mL) | – | – | – | – | – |
| CC1CN(c2nc(SCCc3ccc(NC(=O)OC(C)(C)C)cc3)c(C#N)c3c2COC(C)(C)C3)CC(C)O1 (stereo not drawn) | 0.8 µM | 0.4 µM | > 100 µM | inactive | inactive | – | 99% | 66% | 59% | 0% | 100 µM (≈ 55.3 µg/mL) | – | – | – | – | – |
| CC(C)C[C@@H]1NC(=O)[C@@H](Cc2ccccc2)NC(=O)[C@H](CCN)NC(=O)[C@@H](NC(=O)[C@H](CCN)NC(=O)[C@@H](N)[C@@H](C)O)CCNC(=O)[C@H]([C@@H](C)O)NC(=O)[C@H](CCN)NC(=O)[C@H](CCN)NC1=O [POLYMYXIN B NONAPEPTIDE] (H-T[Dab][Dab][Dab][dF]L[Dab][Dab]T; lactam 3-C) | – | – | – | – | – | – | – | – | – | – | – | – | – | – | 162% | – |
| CC1CN(c2nc(SCCc3ccc(NC(=N)N)cc3)c(C#N)c3c2COC(C)(C)C3)CC(C)O1 (stereo not drawn) | 0.8 µM | 0.8 µM | 12 µM | inactive | inactive | 86% | – | 90% | 90% | 9% | 100 µM (≈ 49.5 µg/mL) | – | – | – | – | – |
| N#CC(C#N)=NNc1cccc(Cl)c1 | – | – | – | – | – | – | – | – | – | – | – | – | – | – | – | 3% |
| C=CC(=O)Nc1ccc(CCSc2nc(N3CC(C)OC(C)C3)c3c(c2C#N)CC(C)(C)OC3)cc1 (stereo not drawn) | 0.1 µM | 0.05 µM | 62.4 µM | inactive | inactive | 99% | 89% | 49% | 100% | – | 25 µM (≈ 12.7 µg/mL) | – | – | – | – | – |
| COCCN1CCN(c2nc(SCCc3ccc(OC)cc3)c(C#N)c3c2COC(C)(C)C3)CC1 | 6.3 µM | 3.1 µM | 34.8 µM | inactive | inactive | 103% | 94% | 17% | – | 42% | ≥ 100 µM | – | – | – | – | – |
| CC1CN(c2nc(SCCc3cccc(F)c3)c(C#N)c3c2COC(C)(C)C3)CC(C)O1 (stereo not drawn) | 1.6 µM | 1.6 µM | > 100 µM | inactive | inactive | 103% | 99% | – | – | – | – | – | – | – | – | – |
